# Screens as filed in PubChem BioAssay.
# Only some compounds are listed: those with a hit (about 2.8% of all), similar ones and a draw of the others.
# Measles CPE: compounds protecting cells from measles virus cytopathic effect, primary screen, measles RdRp inhibitor project, single point, MLSMR library, absorbance. Measles virus-infected cells, CPE protection. protection (pct of control), % at 4 µM. hit rate 1.5% among 140,000; in the data active = protection mostly above about 24%, no sharp cut-off; inactive = mostly below about 26%
# NPY Y1 blocker: NPY-Y1 receptor antagonists, primary screen, cell-based; HEK293-CNG Y1 cells, membrane potential fluorescence; NPY at EC95, then isoproterenol; inhibition, % at 3.6 µM; hit rate 1% among 200,000;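 active = inhibition above the campaign mean inhibition of all tested compounds plus 3 SD, cut at about 20% in these data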;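 also: 0% = DMSO wells given NPY plus isoproterenol and 100% = isoproterenol alone without NPY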
#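 System: HEK293 cells with Y1 receptor plus CNG channel / Probe or stimulus: NPY 25 nM then isoproterenol 1 µM plus Ro 20-1724 25 µM / Compound: one concentration, 3.6 µM, in 0.4% DMSO / Schedule: compound incubation 1 h at room temperature, readout 45 min post-stimulation / Measured by: membrane potential fluorescence / Read-out: % inhibition of NPY effect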
# NPY-Y1 PAM-ag: NPY-Y1 receptor potentiators or agonists, primary screen, cell-based; Neuropeptide Y receptor type 1 (Homo sapiens), P25929; NPY-Y1 expressing cells, potentiator/agonist activation; activation, % at 3.6 µM; hit rate 0.37% among 220,000; AID 1304, 2008; in the data active = activation above about 33%, passing the limit was not always enough;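 also: cells stimulated with NPY at EC10 then isoproterenol at EC100; 0% = low agonist plus stimulus and 100% = saturating agonist plus stimulus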
# NPY-Y2 PAM-ag: NPY-Y2 potentiators or agonists, primary screen, cell-based; cells expressing NPY-Y2, potentiator/agonist read-out; activation, % at 3.6 µM; hit rate 0.45% among 220,000; AID 1359, 2008; in the data active = activation above about 27%;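 also: cells stimulated with NPY near EC25 plus isoproterenol at EC100; 0% = vehicle plus submaximal agonist and 100% = vehicle plus saturating agonist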
# Target sequence (P49146 whole entry, looked up): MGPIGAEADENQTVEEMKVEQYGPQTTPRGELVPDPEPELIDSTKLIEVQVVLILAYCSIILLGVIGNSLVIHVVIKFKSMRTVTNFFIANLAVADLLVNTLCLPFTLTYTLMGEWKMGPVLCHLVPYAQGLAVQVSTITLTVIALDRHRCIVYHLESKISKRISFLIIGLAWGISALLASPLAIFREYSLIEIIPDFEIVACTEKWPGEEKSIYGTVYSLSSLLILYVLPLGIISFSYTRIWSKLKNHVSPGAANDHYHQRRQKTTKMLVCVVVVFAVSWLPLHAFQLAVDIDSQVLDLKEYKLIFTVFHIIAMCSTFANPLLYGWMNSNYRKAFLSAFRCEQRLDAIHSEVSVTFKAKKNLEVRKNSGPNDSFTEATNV
# NPY Y2 blocker: NPY-Y2 receptor antagonists, primary screen, cell-based; hit rate 0.99% among 140,000; NPY-Y2 expressing cells, antagonist mode; inhibition, % at 2.7 µM; Neuropeptide Y receptor type 2 (Homo sapiens), P49146; AID 793, 2007; in the data active = inhibition above about 17%;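 also: 0% = vehicle with agonist challenge and 100% = reference antagonist with challenge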
# MDM2 E3 inh: MDM2-luciferase reporter signal enhancers, primary screen, MDM2 E3 ligase inhibitor project, cell-based, luminescence, 1536-well | E3 ubiquitin-protein ligase Mdm2 (Homo sapiens), Q00987 | cell-based MDM2 ubiquitination luciferase reporter, 2 h; 0 = plate control, 100 = twice control, blank-subtracted | signal enhancement, % at 5 µM | hit rate 0.11% among 210,000 | AID 1230, 2008;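 active = signal enhancement of 30% or more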;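 also: luminescence tracks abundance of the self-degrading MDM2-luciferase fusion protein; higher signal means inhibition of MDM2 E3 ligase activity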
#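 test system = mammalian cells stably expressing self-ubiquitinating, self-degrading MDM2 E3–luciferase fusion | quantity = 2000 cells/well | incubation = cell settling 4 h, compound treatment 2 h, both 37 °C | signal = luminescence with SteadyLite reagent, 15 min at room temperature | evaluation = % enhancement relative to plate controls after blank subtraction | benchmarks = plate controls and plate blanks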
# An asterisk follows results filed as active; nt = not tested or not shown.
SMILES,Measles CPE,NPY Y1 blocker,NPY-Y1 PAM-ag,NPY-Y2 PAM-ag,NPY Y2 blocker,MDM2 E3 inh
Cc1cc(C)c2c(-n3cccc3)nn(C)c2n1,8,-4,8,7,1,2
O=C(CSc1nnc2ccccn12)Nc1nsc(-c2ccccc2)n1,27*,-1,-12,0,3,5
C=C1SC(Nc2c(C)cc(C)cc2C)=NC12CCCCC2,nt,nt,24,4,nt,-10
CC(=O)c1ccc2c(c1)C1C=CCC1C(c1ccc(S(=O)(=O)N3CCOCC3)cc1)N2 (stereo unspecified),90*,0,-12,-7,1,-11
C=C(C(=O)c1ccccc1)C(C)C(=C)C(=O)c1ccccc1,0,4,10,3,4,-9
CCNc1nc(NCC)n2c(SC(C(=O)Nc3cc(C)ccc3C)c3ccccc3)nnc2n1 (stereo unspecified),80*,-3,-9,-11,3,6
O=C(O)c1ccccc1C(=O)Nc1ccc(-n2ccc(C(F)(F)F)n2)cc1,nt,nt,17,5,nt,-15
CCOC(=O)N1CCN(c2ncnc3c2oc2nc(C(C)C)c4c(c23)CCC4)CC1,11,-2,3,-14,5,-14
COc1ccc2c(C)cc(Sc3nnnn3-c3ccccc3)nc2c1,53*,0,2,6,12,-4
N=c1n(CCN2CCOCC2)c2ccccc2n1CC(=O)c1ccc(Cl)c(Cl)c1,3,16,-5,-5,7,5
Cc1cc2ccccc2c(=O)n1CC(=O)NCC(=O)N(C)C1CCCCC1,17,-3,22,-2,0,-5
Cc1c(Br)cc(C(=O)NCc2ccco2)c(C)c1C,103*,2,-10,-10,1,-23
O=C1C(NS(=O)(=O)c2cccs2)=C(N2CCN(Cc3ccccc3)CC2)C(=O)c2ccccc21,nt,nt,60*,40*,nt,-12
CCCCC1=NN2CCS(=O)(=O)N=C2S1,nt,2,3,14,nt,-8
CC(=O)OC1=C(C#N)Cn2ccc3cccc1c32,57*,2,11,-10,1,-15
O=[N+]([O-])c1cccc(N/N=C/c2cccc3ccccc23)c1,8,-1,7,14,-2,-16
COc1ccc(C(=O)Nc2nc(-c3cccs3)cs2)cc1,7,-3,0,-8,3,-15
O=c1c(Cl)c(Cl)cnn1Cc1nnc(-c2ccc(Cl)cc2)o1,nt,2,11,1,nt,0
CCOC(=O)/C=C/C(=O)N1CCc2ccccc21,25*,-4,18,1,0,-4
CCCC[N+](CC#Cc1ccccc1)(CCCC)CCCS(=O)(=O)[O-],nt,2,2,4,nt,1
CCc1ccc(S(=O)(=O)NC(=S)Nc2ccccc2)cc1,nt,-7,-26,-1,nt,-17
Cc1cc(C)c(NS(=O)(=O)c2ccc(NC(=O)/C=C/C(=O)O)cc2)c(C)c1,11,-4,-32,-3,1,0
COc1ccc(OCCC(=O)OCc2c(C)noc2C)cc1,35*,4,-19,-7,1,-18
COc1ccc(CCNC(=O)CN2CCCc3ccccc32)cc1OC,45*,1,13,2,4,-25
CCc1cc(C(=O)OC)c(NC(=O)C2CC(=O)NN2Cc2ccccc2)s1 (stereo unspecified),23*,-4,12,12,1,11
CCOC(=O)CNC(c1ccccc1)c1cc(Br)ccc1NC(=O)OCC (stereo unspecified),3,19,-24,-23,8,-10
CCSc1nnc(NC(=O)CCc2ccccc2)s1,4,-1,-20,16,4,-12
CCOc1cccc2sc(NN)nc12,nt,-9,38*,32,nt,-1
CCOc1ccc(-c2nnn(CC#N)n2)cc1OC,7,-1,6,4,-1,-5
COC(=O)CN1C(c2ccccc2)=Nc2ccc(Cl)cc2C1c1ccccc1 (stereo unspecified),6,27*,-6,-4,22*,3
